Experimental data collected from several papers.
Compare with care: the assays were run in different laboratories.
Effect on: cell growth or viability

Compound | cell line | method | tested at | time | endpoint | value
COc1cccc(NC(=O)Nc2nc3cc(-c4ccc5ncn(Cc6ccccc6)c(=O)c5c4)ccc3s2)c1 | PC-9 | MTT |  | 72 h | IC50 | > 20 µM
O=C(Nc1cccc(-c2cn(Cc3ccc(Cl)cc3)nn2)c1)Nc1ccccc1Br | PC-9 | CCK-8 | 20 µM | 72 h | viability | 130%
NCC(=O)Nc1ccccc1/N=c1\cc(-c2ccc3c(c2)OCO3)oc2c(N)cccc12 | HCT-116 | CCK-8 | 1 µM |  | inhibition | 14.3%
O=C(Nc1cc(C(F)(F)F)cc(C(F)(F)F)c1)Nc1nc2cc(-c3ccc4ncn(Cc5ccccc5)c(=O)c4c3)ccc2s1 | PC-9 | MTT |  | 72 h | IC50 | > 20 µM
Cc1ccccc1Cn1cc(-c2cccc(NC(=O)Nc3ccc(F)cc3)c2)nn1 | PC-9 | CCK-8 | 50 µM | 72 h | viability | 123%
O=C(NCc1cn(Cc2ccc(Br)cc2)nn1)Nc1ccc(Cl)cc1 | PC-9 | CCK-8 | 50 µM | 72 h | viability | 179%
CCCCCCCCCCCCCCCCCCOc1ccc(CC(=O)OCCC[N+](C)(C)C)cc1 | EKVX | SRB | 10 µM |  | inhibition | 3.92%
O=C(NCc1cn(Cc2cccc(Cl)c2)nn1)Nc1ccc(Cl)cc1 | PC-9 | CCK-8 | 50 µM | 72 h | viability | 90%
C[C@H](Nc1ccc2c(c1)OCCn1cc(N3C(=O)OC[C@H]3C(F)F)nc1-2)C(N)=O | SK-OV-3 | ATP luminescence |  | 5 days | EC50 | 0.0574 µM
COc1ccc(NC(=O)Nc2cccc(-c3cn(Cc4cccc(Cl)c4)nn3)c2)cc1 | PC-9 | CCK-8 | 50 µM | 72 h | viability | 136%
C=C(NC(=O)C(=C)NC(=O)c1csc(C2=N[C@@H]3c4csc(n4)[C@H]4NC(=O)c5csc(n5)[C@H]([C@](C)(O)[C@@H](C)O)NC(=O)[C@H]5CSC(=N5)/C(=C/C)NC(=O)[C@H]([C@@H](C)O)NC(=O)c5csc(n5)[C@]3(CC2)NC(=O)[C@H](C)NC(=O)C(=C)NC(=O)[C@H](C)NC(=O)[C@H]([C@@H](C)CC)N[C@@H]2C=Cc3c([C@H](C)O)cc(nc3[C@H]2O)C(=O)O[C@@H]4C)n1)C(N)=O | SK-OV-3 |  |  |  | EC50 | 2.5 µM
O=C(Nc1ccc(Cl)cc1)Nc1cccc(-c2cn(Cc3cccc(Br)c3)nn2)c1 | PC-9 | CCK-8 | 20 µM | 72 h | viability | 101%
CCCS(=O)(=O)Oc1cc(C=NNC(=O)c2nc3ccccc3s2)ccc1OC | HCT-116 | MTT | 100 µM | 48 h | cell death | 42.7%
NCCC(=O)Nc1ccccc1/N=c1\cc(-c2ccc3nc(N)oc3c2)oc2ccc(O)cc12 | HCT-116 | CCK-8 | 1 µM |  | inhibition | 15%
COc1ccc(NC(=O)Nc2ccc(-c3cn(Cc4cccc(Cl)c4)nn3)cc2)cc1 | PC-9 | CCK-8 | 50 µM | 72 h | viability | 90.4%
N[C@@H](CO)C(=O)Nc1ccccc1/N=c1\cc(-c2ccc3c(c2)OCO3)oc2ccccc12 | HCT-116 | CCK-8 | 1 µM |  | inhibition | 12.2%
O=C(NCc1cn(Cc2ccc(Cl)cc2)nn1)Nc1ccc(Cl)cc1 | PC-9 | CCK-8 | 50 µM | 72 h | viability | 81.7%
NC(=O)C1CCCN1C(=O)Nc1ccccc1/N=c1\cc(-c2ccc3c(c2)OCCO3)oc2cc(F)ccc12 (stereo not drawn) | HCT-116 | CCK-8 | 1 µM |  | inhibition | 13.6%
CC(=O)Nc1nc2cc(-c3ccc4ncn(Cc5ccccc5)c(=O)c4c3)ccc2s1 | PC-9 | MTT |  | 72 h | IC50 | > 20 µM
COc1ccc(NC(=O)Nc2cccc(-c3cn(Cc4ccc(Cl)cc4)nn3)c2)cc1 | PC-9 | CCK-8 | 20 µM | 72 h | viability | 147%
CCCCCCCCCCCCCCCCCCOc1ccccc1CC(=O)OCC[N+](C)(C)C | EKVX | SRB | 10 µM |  | inhibition | 53.1%

Compound | cell line | method | tested at | time | endpoint | value
COc1ccc(NC(=O)Nc2cccc(-c3cn(Cc4ccc(Br)cc4)nn3)c2)cc1 | PC-9 | CCK-8 | 20 µM | 72 h | viability | 141%
O=C(Nc1ccc(-c2cn(Cc3ccc(Br)cc3)nn2)cc1)Nc1ccccc1Br | PC-9 | CCK-8 | 20 µM | 72 h | viability | 85%
CCCCCCCCCCCCCCCCCCOc1ccccc1CC(=O)OCCC[N+](C)(C)C | EKVX | SRB | 10 µM |  | inhibition | 21%
O=C(Nc1ccc(Cl)cc1)Nc1ccc(-c2cn(Cc3cccc(Cl)c3)nn2)cc1 | PC-9 | CCK-8 | 20 µM | 72 h | viability | 72.1%
COc1ccc(NC(=O)NCc2cn(Cc3ccc(Cl)cc3)nn2)cc1 | PC-9 | CCK-8 | 50 µM | 72 h | viability | 104%
CCCCCCCCCCCCCCCCCCOc1ccccc1CC(=O)OCC[N+]1(C)CCOCC1 | EKVX | SRB | 10 µM |  | inhibition | 13.3%
COc1ccc2/c(=N/c3ccccc3NC(=O)N3CCOCC3)cc(-c3ccc4c(c3)OCCO4)oc2c1 | HCT-116 | CCK-8 | 1 µM |  | inhibition | 11.6%
Cc1nc(NC(=O)N2CCC[C@H]2C(N)=O)sc1-c1ccnc(C(C)(C)C(F)(F)F)c1 | KYSE-510 | ATP luminescence |  | 5 days | EC50 | 1.5 µM
CCCCCCCCCCCCCCCCCCOc1ccc(CC(=O)OCC[N+](CC)(CC)CC)cc1 | EKVX | SRB | 10 µM |  | inhibition | 12.5%
Cc1nc(Nc2ncc(C(=O)Nc3c(C)cccc3Cl)s2)cc(N2CC[C@H](O)C2)n1 | Raji | ATP luminescence | 10 µM | 72 h | inhibition | -2%
CCCCCCCCCCCCCCCCCCOc1cccc(CC(=O)OCC[N+](C)(C)C)c1 | EKVX | SRB | 10 µM |  | inhibition | 1.89%
COc1ccc2/c(=N/c3ccccc3NC(=O)[C@H](C)N)cc(-c3ccc4c(c3)OCCO4)oc2c1 | HCT-116 | CCK-8 | 1 µM |  | inhibition | 16.5%
CCC(=O)Nc1nc2cc(-c3ccc4ncn(Cc5ccccc5)c(=O)c4c3)ccc2s1 | PC-9 | MTT |  | 72 h | IC50 | > 20 µM
CCCCCCCCCCCCCCCCCCOc1cccc(CC(=O)OCCC[N+](C)(C)C)c1 | EKVX | SRB | 10 µM |  | inhibition | 4.64%
O=C(NCc1cn(Cc2ccc(Br)cc2)nn1)Nc1ccccc1Br | PC-9 | CCK-8 | 50 µM | 72 h | viability | 163%
NCCC(=O)Nc1ccccc1/N=c1\cc(-c2ccc3c(c2)OCCO3)oc2cc(F)ccc12 | HCT-116 | CCK-8 | 1 µM |  | inhibition | 11.5%
O=C(Nc1ccc(F)cc1)Nc1nc2cc(-c3ccc4ncn(Cc5ccccc5)c(=O)c4c3)ccc2s1 | PC-9 | MTT |  | 72 h | IC50 | 7.3 µM
O=C(Nc1ccc(Cl)cc1)Nc1cccc(-c2cn(Cc3cccc(Cl)c3)nn2)c1 | PC-9 | CCK-8 | 50 µM | 72 h | viability | 118%
O=C(Nc1ccc(F)cc1)Nc1nc2cc(-c3ccc4ncn(CCN5CCOCC5)c(=O)c4c3)ccc2s1 | PC-9 | MTT |  | 72 h | IC50 | > 20 µM
COc1ccc(NC(=O)Nc2cccc(-c3cn(Cc4ccccc4C)nn3)c2)cc1 | PC-9 | CCK-8 | 20 µM | 72 h | viability | 121%
NCC(=O)Nc1ccccc1/N=c1\cc(-c2ccc3c(c2)OCO3)oc2c([N+](=O)[O-])cccc12 | HCT-116 | CCK-8 | 1 µM |  | inhibition | 12.2%
